Test results reported in ChEMBL document CHEMBL1152173, “Synthesis and in vitro evaluation of the antifungal activities of dihydropyrimidinones” (2008).
Converted amounts (≈) assume the structure as drawn. The source made the active and inactive calls. No cut-off for these calls is given here.

Key:
Trichoderma koningii [1] = experiment: Antifungal activity against Trichoderma koningii assessed as radial growth at 5% after 24 hrs by poison food technique of Flack relative to control; type: functional
Summary of the method: (§1)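 Acetone stock added to molten sterilized PDA to final 0.5–7%, plated in 90 mm dishes with compound-free plates as control. Each plate was inoculated with a 9 mm disc from a 4-day-old culture, incubated at 25 ± 1 °C, and colony diameter measured at 24 h intervals. % inhibition = (control − treatment)/control × 100; three replicates averaged.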

Trichoderma hamatum [2] = experiment: Antifungal activity against Trichoderma hamatum assessed as radial growth at 7% after 24 hrs by poison food technique of Flack relative to control; type: functional; summary of the method: as §1
Aspergillus niger [3] = experiment: Antifungal activity against Aspergillus niger assessed as radial growth at 3% after 48 hrs by poison food technique of Flack relative to control; type: functional
Aspergillus niger [4] = experiment: Antifungal activity against Aspergillus niger; type: functional
Trichoderma hamatum [5] = experiment: Antifungal activity against Trichoderma hamatum assessed as radial growth at 7% after 24 hrs by poison food technique of Flack; type: functional, organism-based
Summary of the method: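 Poisoned-food method: acetone stock mixed into molten sterilized potato dextrose agar to final 0.5, 1, 3, 5 or 7%, poured into 90 mm plates. Plates were inoculated with a 9 mm mycelial disc from a 4-day-old pure culture and incubated at 25 ± 1 °C. Colony diameter (mm) was read every 24 h; mean of three replicates.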

Aspergillus niger [6] = experiment: Antifungal activity against Aspergillus niger assessed as radial growth at 0.5% after 72 hrs by poison food technique of Flack relative to control; type: functional
Trichoderma hamatum [7] = experiment: Antifungal activity against Trichoderma hamatum assessed as radial growth at 0.5% after 72 hrs by poison food technique of Flack relative to control; type: functional
Trichoderma koningii [8] = experiment: Antifungal activity against Trichoderma koningii assessed as radial growth at 7% after 72 hrs by poison food technique of Flack relative to control; type: functional; summary of the method: as §1
Trichoderma hamatum [9] = experiment: Antifungal activity against Trichoderma hamatum assessed as radial growth at 1% after 48 hrs by poison food technique of Flack relative to control; type: functional
Trichoderma hamatum [10] = experiment: Antifungal activity against Trichoderma hamatum assessed as radial growth at 5% after 72 hrs by poison food technique of Flack relative to control; type: functional; summary of the method: as §1
Trichoderma koningii [11] = experiment: Antifungal activity against Trichoderma koningii assessed as radial growth at 0.5% after 72 hrs by poison food technique of Flack relative to control; type: functional; summary of the method: as §1
Trichoderma koningii [12] = experiment: Antifungal activity against Trichoderma koningii assessed as radial growth at 5% after 48 hrs by poison food technique of Flack relative to control; type: functional; summary of the method: as §1
Aspergillus niger [13] = experiment: Antifungal activity against Aspergillus niger assessed as radial growth at 1% after 72 hrs by poison food technique of Flack relative to control; type: functional
Aspergillus niger [14] = experiment: Antifungal activity against Aspergillus niger assessed as radial growth at 7% after 24 hrs by poison food technique of Flack relative to control; type: functional
Trichoderma koningii [15] = experiment: Antifungal activity against Trichoderma koningii assessed as radial growth at 0.5% after 24 hrs by poison food technique of Flack relative to control; type: functional; summary of the method: as §1
Aspergillus niger [16] = experiment: Antifungal activity against Aspergillus niger assessed as radial growth at 5% after 24 hrs by poison food technique of Flack relative to control; type: functional
Trichoderma hamatum [17] = experiment: Antifungal activity against Trichoderma hamatum assessed as radial growth at 3% after 48 hrs by poison food technique of Flack relative to control; type: functional
Trichoderma koningii [18] = experiment: Antifungal activity against Trichoderma koningii assessed as radial growth at 7% after 48 hrs by poison food technique of Flack relative to control; type: functional; summary of the method: as §1
Aspergillus niger [19] = experiment: Antifungal activity against Aspergillus niger assessed as radial growth at 7% after 48 hrs by poison food technique of Flack relative to control; type: functional
Trichoderma hamatum [20] = experiment: Antifungal activity against Trichoderma hamatum; type: functional
Trichoderma koningii [21] = experiment: Antifungal activity against Trichoderma koningii assessed as radial growth at 5% after 72 hrs by poison food technique of Flack relative to control; type: functional; summary of the method: as §1
Trichoderma hamatum [22] = experiment: Antifungal activity against Trichoderma hamatum assessed as radial growth at 5% after 48 hrs by poison food technique of Flack relative to control; type: functional; summary of the method: as §1
Trichoderma hamatum [23] = experiment: Antifungal activity against Trichoderma hamatum assessed as radial growth at 0.5% after 24 hrs by poison food technique of Flack relative to control; type: functional
Aspergillus niger [24] = experiment: Antifungal activity against Aspergillus niger assessed as radial growth at 3% after 72 hrs by poison food technique of Flack relative to control; type: functional
Trichoderma hamatum [25] = experiment: Antifungal activity against Trichoderma hamatum assessed as radial growth at 3% after 72 hrs by poison food technique of Flack relative to control; type: functional
Trichoderma koningii [26] = experiment: Antifungal activity against Trichoderma koningii assessed as radial growth at 0.5% after 48 hrs by poison food technique of Flack relative to control; type: functional; summary of the method: as §1
Trichoderma koningii [27] = experiment: Antifungal activity against Trichoderma koningii assessed as radial growth at 1% after 48 hrs by poison food technique of Flack relative to control; type: functional; summary of the method: as §1
Trichoderma koningii [28] = experiment: Antifungal activity against Trichoderma koningii assessed as radial growth at 3% after 24 hrs by poison food technique of Flack relative to control; type: functional; summary of the method: as §1
Trichoderma koningii [29] = experiment: Antifungal activity against Trichoderma koningii assessed as radial growth at 3% after 48 hrs by poison food technique of Flack relative to control; type: functional; summary of the method: as §1
Trichoderma hamatum [30] = experiment: Antifungal activity against Trichoderma hamatum assessed as radial growth at 3% after 24 hrs by poison food technique of Flack relative to control; type: functional
Trichoderma hamatum [31] = experiment: Antifungal activity against Trichoderma hamatum assessed as radial growth at 1% after 72 hrs by poison food technique of Flack relative to control; type: functional
Aspergillus niger [32] = experiment: Antifungal activity against Aspergillus niger assessed as radial growth at 1% after 48 hrs by poison food technique of Flack relative to control; type: functional
Trichoderma koningii [33] = experiment: Antifungal activity against Trichoderma koningii assessed as radial growth at 7% after 24 hrs by poison food technique of Flack relative to control; type: functional; summary of the method: as §1
Aspergillus niger [34] = experiment: Antifungal activity against Aspergillus niger assessed as radial growth at 5% after 72 hrs by poison food technique of Flack relative to control; type: functional
Aspergillus niger [35] = experiment: Antifungal activity against Aspergillus niger assessed as radial growth at 0.5% after 48 hrs by poison food technique of Flack relative to control; type: functional
Trichoderma hamatum [36] = experiment: Antifungal activity against Trichoderma hamatum assessed as radial growth at 7% after 48 hrs by poison food technique of Flack relative to control; type: functional; summary of the method: as §1
Trichoderma hamatum [37] = experiment: Antifungal activity against Trichoderma hamatum assessed as radial growth at 0.5% after 48 hrs by poison food technique of Flack relative to control; type: functional
Trichoderma koningii [38] = experiment: Antifungal activity against Trichoderma koningii assessed as radial growth at 3% after 72 hrs by poison food technique of Flack relative to control; type: functional; summary of the method: as §1
Aspergillus niger [39] = experiment: Antifungal activity against Aspergillus niger assessed as radial growth at 3% after 24 hrs by poison food technique of Flack relative to control; type: functional
Aspergillus niger [40] = experiment: Antifungal activity against Aspergillus niger assessed as radial growth at 1% after 24 hrs by poison food technique of Flack relative to control; type: functional
Trichoderma hamatum [41] = experiment: Antifungal activity against Trichoderma hamatum assessed as radial growth at 7% after 72 hrs by poison food technique of Flack relative to control; type: functional; summary of the method: as §1
Aspergillus niger [42] = experiment: Antifungal activity against Aspergillus niger assessed as radial growth at 5% after 48 hrs by poison food technique of Flack relative to control; type: functional
Trichoderma hamatum [43] = experiment: Antifungal activity against Trichoderma hamatum assessed as radial growth at 1% after 24 hrs by poison food technique of Flack relative to control; type: functional
Trichoderma koningii [44] = experiment: Antifungal activity against Trichoderma koningii assessed as radial growth at 1% after 72 hrs by poison food technique of Flack relative to control; type: functional; summary of the method: as §1

For CCOC(=O)C1=C(C)NC(=S)NC1c1ccccc1 (centres undefined), the “inhibition (INH)” value (Trichoderma koningii [1]) was 89.2%, the “inhibition (INH)” value (Trichoderma hamatum [2]) was 100% and the “inhibition (INH)” value (Aspergillus niger [3]) was 47.81%. The MIC (Aspergillus niger [4]) was 0.35 µg/mL (≈ 1.27 µM), the Activity (Trichoderma hamatum [5]) was “Active” and the “inhibition (INH)” value (Aspergillus niger [6]) was 0%. For the same compound, the “inhibition (INH)” value (Trichoderma hamatum [7]) was 0%, the “inhibition (INH)” value (Trichoderma koningii [8]) was 84.42% and the “inhibition (INH)” value (Trichoderma hamatum [9]) was 18.65%. For the same compound, the “inhibition (INH)” value (Trichoderma hamatum [10]) was 94.96%, the “inhibition (INH)” value (Trichoderma koningii [11]) was 0% and the “inhibition (INH)” value (Trichoderma koningii [12]) was 87.34%. The “inhibition (INH)” value (Aspergillus niger [13]) was 0%, the “inhibition (INH)” value (Aspergillus niger [14]) was 100% and the “inhibition (INH)” value (Trichoderma koningii [15]) was 0%. The “inhibition (INH)” value (Aspergillus niger [16]) was 33.33%, the “inhibition (INH)” value (Trichoderma hamatum [17]) was 67.62% and the “inhibition (INH)” value (Trichoderma koningii [18]) was 90.96%. The “inhibition (INH)” value (Aspergillus niger [19]) was 100%, the MIC (Trichoderma hamatum [20]) was 0.025 µg/mL (≈ 0.0905 µM) and the “inhibition (INH)” value (Trichoderma koningii [21]) was 79.82%. For the same compound, the “inhibition (INH)” value (Trichoderma hamatum [22]) was 93%, the “inhibition (INH)” value (Trichoderma hamatum [23]) was 17.13% and the “inhibition (INH)” value (Aspergillus niger [24]) was 36.36%. For the same compound, the “inhibition (INH)” value (Trichoderma hamatum [25]) was 37.65%, the “inhibition (INH)” value (Trichoderma koningii [26]) was 0% and the “inhibition (INH)” value (Trichoderma koningii [27]) was 0%. For the same compound, the “inhibition (INH)” value (Trichoderma koningii [28]) was 56.03%, the “inhibition (INH)” value (Trichoderma koningii [29]) was 68.08% and the “inhibition (INH)” value (Trichoderma hamatum [30]) was 67.13%. The “inhibition (INH)” value (Trichoderma hamatum [31]) was 0%, the “inhibition (INH)” value (Aspergillus niger [32]) was 0% and the “inhibition (INH)” value (Trichoderma koningii [33]) was 91.34%. The “inhibition (INH)” value (Aspergillus niger [34]) was 55.63%, the “inhibition (INH)” value (Aspergillus niger [35]) was 0% and the “inhibition (INH)” value (Trichoderma hamatum [36]) was 100%. The “inhibition (INH)” value (Trichoderma hamatum [37]) was 8.81%, the “inhibition (INH)” value (Trichoderma koningii [38]) was 62.71% and the “inhibition (INH)” value (Aspergillus niger [39]) was 33.33%. The “inhibition (INH)” value (Aspergillus niger [40]) was 0%, the “inhibition (INH)” value (Trichoderma hamatum [41]) was 95.98% and the “inhibition (INH)” value (Aspergillus niger [42]) was 54.54%. For the same compound, the “inhibition (INH)” value (Trichoderma hamatum [43]) was 47.78% and the “inhibition (INH)” value (Trichoderma koningii [44]) was 0%.
